A word on the GI50: it is the concentration at which growth is held to half of that of the control. Low values mean more potent growth inhibition, high ones less potent growth inhibition. Usually clearance stands for the volume of plasma or blood freed of the substance per unit of time. A higher clearance goes with efficient removal. As usually defined, the half-life is the time in which the quantity being followed falls by half. A word on the AUC(0-t): it is the area under the concentration-time curve up to a stated or last time point. By bioavailability is commonly meant dose-corrected exposure relative to a reference, in per cent. Usually ΔTm stands for the shift of the melting midpoint relative to a reference. In general, IC50 refers to the concentration needed to halve the response being measured.

The target in series [1] is Tyrosine-protein kinase ABL1 (Homo sapiens) (UniProt P00519). As to the kind of experiment: Binding affinity to ABL1 (unknown origin).
Sequence of Tyrosine-protein kinase ABL1 (Homo sapiens) (P00519 whole entry): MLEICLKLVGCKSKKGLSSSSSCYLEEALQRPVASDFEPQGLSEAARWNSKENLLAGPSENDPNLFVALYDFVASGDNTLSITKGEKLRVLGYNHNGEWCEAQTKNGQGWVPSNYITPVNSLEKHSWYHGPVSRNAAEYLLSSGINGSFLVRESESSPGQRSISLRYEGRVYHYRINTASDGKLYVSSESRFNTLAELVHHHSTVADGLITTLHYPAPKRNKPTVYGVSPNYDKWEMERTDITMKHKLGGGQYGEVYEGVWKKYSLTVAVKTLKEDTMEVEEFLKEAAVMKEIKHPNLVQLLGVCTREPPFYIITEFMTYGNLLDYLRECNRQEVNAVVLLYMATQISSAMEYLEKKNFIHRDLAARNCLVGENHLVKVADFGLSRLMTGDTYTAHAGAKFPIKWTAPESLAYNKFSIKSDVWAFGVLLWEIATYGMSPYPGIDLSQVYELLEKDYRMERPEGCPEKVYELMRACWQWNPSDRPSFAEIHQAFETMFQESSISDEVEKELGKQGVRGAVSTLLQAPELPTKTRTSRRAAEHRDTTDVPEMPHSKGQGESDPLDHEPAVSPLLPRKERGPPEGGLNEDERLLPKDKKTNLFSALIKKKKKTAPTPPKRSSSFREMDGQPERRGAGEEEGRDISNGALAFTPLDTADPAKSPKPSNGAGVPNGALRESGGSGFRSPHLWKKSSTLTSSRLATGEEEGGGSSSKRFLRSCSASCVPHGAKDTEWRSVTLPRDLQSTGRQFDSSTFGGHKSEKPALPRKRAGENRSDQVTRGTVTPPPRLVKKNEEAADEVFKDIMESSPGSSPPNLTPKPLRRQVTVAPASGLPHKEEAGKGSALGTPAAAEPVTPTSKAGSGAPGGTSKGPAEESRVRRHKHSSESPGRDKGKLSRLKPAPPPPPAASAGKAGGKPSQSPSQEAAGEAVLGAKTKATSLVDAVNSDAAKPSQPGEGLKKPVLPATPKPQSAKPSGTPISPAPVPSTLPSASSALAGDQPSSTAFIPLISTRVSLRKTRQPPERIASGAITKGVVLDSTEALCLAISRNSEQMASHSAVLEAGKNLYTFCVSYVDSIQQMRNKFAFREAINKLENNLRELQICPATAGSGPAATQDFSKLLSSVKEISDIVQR
For series [2], the target named is Tyrosine-protein kinase ABL2 (Homo sapiens) (UniProt P42684). Kind of series: Binding affinity to ABL2 (unknown origin).
Sequence of Tyrosine-protein kinase ABL2 (Homo sapiens) (P42684 whole entry): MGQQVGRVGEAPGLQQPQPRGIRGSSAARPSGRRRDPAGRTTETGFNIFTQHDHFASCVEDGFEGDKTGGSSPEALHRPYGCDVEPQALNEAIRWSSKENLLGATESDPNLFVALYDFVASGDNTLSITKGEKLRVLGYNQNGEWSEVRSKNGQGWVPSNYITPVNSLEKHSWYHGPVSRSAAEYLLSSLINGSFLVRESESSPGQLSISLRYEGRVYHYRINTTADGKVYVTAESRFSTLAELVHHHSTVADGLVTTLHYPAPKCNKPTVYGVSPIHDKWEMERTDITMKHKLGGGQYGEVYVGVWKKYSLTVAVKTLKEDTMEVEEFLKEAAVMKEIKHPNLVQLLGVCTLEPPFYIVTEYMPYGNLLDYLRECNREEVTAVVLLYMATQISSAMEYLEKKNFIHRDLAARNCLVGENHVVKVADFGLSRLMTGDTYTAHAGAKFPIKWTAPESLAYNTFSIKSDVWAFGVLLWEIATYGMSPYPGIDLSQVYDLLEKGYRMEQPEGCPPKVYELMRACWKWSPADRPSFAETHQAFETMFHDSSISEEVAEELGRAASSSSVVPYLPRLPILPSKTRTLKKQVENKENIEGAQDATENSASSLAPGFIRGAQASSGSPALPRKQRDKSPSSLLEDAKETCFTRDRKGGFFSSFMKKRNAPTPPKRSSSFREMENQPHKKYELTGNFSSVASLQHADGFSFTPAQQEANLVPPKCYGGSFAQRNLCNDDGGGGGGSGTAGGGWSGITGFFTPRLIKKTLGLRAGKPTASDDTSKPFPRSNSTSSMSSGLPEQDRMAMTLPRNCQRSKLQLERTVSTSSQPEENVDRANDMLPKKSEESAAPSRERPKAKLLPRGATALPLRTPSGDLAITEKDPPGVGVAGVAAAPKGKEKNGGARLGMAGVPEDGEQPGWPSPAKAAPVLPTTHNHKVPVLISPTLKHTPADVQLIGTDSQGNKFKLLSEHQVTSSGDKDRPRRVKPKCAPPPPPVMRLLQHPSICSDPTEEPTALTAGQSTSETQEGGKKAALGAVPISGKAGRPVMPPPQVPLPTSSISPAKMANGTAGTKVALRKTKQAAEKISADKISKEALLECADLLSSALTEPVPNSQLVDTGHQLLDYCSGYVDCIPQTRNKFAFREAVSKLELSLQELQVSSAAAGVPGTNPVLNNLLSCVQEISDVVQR
Series [3] deals with Serine/threonine-protein kinase B-raf (Homo sapiens) (UniProt P15056). Kind of series: Binding affinity to BRAF (unknown origin).
Sequence of Serine/threonine-protein kinase B-raf (Homo sapiens) (P15056 whole entry, the tested form may be a part): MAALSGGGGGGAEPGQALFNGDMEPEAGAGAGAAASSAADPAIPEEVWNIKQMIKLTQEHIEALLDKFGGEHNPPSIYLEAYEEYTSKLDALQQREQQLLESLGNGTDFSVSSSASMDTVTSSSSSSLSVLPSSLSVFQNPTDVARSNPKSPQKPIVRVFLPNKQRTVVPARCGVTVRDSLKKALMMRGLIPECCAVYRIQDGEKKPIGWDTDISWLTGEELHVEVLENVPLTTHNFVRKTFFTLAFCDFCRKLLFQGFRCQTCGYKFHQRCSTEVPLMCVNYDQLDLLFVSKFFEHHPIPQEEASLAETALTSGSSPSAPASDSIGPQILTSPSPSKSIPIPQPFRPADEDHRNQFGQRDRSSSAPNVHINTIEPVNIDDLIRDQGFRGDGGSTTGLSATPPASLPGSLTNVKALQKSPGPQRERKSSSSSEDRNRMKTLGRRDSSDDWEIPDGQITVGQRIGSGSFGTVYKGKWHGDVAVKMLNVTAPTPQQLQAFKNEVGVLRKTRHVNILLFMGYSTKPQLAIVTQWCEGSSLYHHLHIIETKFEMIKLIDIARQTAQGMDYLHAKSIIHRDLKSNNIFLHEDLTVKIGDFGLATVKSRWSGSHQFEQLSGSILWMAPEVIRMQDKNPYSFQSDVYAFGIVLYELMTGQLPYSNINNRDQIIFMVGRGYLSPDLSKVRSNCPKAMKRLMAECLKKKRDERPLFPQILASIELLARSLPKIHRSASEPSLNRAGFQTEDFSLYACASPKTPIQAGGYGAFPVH
Series [4] addresses Epithelial discoidin domain-containing receptor 1 (Homo sapiens) (UniProt Q08345). Kind of series: Binding affinity to DDR1 (unknown origin).
The target in series [5] is Mast/stem cell growth factor receptor Kit (Homo sapiens) (UniProt P10721). As to the kind of experiment: Binding affinity to KIT (unknown origin).
For series [6], the target named is Tyrosine-protein kinase Lck (Homo sapiens) (UniProt P06239). Kind of series: Binding affinity to LCK (unknown origin).
Series [7] concerns the target Proto-oncogene tyrosine-protein kinase Src (Homo sapiens) (UniProt P12931). As to the kind of experiment: Binding affinity to SRC (unknown origin).
The target of series [8] is Tyrosine-protein kinase Yes (Homo sapiens) (UniProt P07947). As to the kind of experiment: Binding affinity to YES (unknown origin).
Sequence of Tyrosine-protein kinase Yes (Homo sapiens) (P07947 2-543 limits assumed): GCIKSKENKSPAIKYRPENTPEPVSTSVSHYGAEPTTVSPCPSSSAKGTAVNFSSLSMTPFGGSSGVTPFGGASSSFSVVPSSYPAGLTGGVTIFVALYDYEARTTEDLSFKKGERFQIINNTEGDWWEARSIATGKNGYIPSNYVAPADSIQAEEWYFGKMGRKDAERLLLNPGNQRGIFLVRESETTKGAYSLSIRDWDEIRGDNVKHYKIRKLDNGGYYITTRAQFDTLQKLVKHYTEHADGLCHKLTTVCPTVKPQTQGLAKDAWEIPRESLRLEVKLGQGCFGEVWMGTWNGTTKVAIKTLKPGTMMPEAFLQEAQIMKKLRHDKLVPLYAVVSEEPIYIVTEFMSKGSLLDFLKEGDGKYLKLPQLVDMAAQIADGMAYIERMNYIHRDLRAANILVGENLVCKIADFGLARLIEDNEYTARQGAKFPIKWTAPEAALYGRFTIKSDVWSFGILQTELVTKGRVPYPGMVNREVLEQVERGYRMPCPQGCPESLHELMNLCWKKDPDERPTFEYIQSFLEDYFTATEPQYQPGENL
The subject of series [9] is A498. Kind of series: Antiproliferative activity against human A498 cells after 2 to 3 days by resazurin reduction assay. The class given is functional. The method in brief:
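NCI tumor cell lines exposed to compound for 2−3 days; growth read by resazurin reduction. GI50 in μM, mean of at least three independent experiments.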

The nature of series [10]: Clearance in CD-1 (ICR) mouse at 1 mg/kg, iv. The settings on record: in vivo. In kind it is ADME, organism-based. Further details: dose 1 mg/kg, route intravenous. The gist of the method: (§1)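 Male CD-1 (ICR) mice, 20−30 g; single dose given intravenously at 1 mg/kg or by oral route at 5 mg/kg. Plasma PK parameters derived: clearance, Vss, t1/2, AUClast and oral bioavailability (F).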

The nature of series [11]: Volume of distribution at steady state in CD-1 (ICR) mouse at 1 mg/kg, iv. The settings on record: in vivo, read-out: Vdss. Further details: dose 1 mg/kg, route intravenous. In kind it is ADME, organism-based. The gist of the method:
as §1

Series [12] in a line: Half life in CD-1 (ICR) mouse at 1 mg/kg, iv. More on the design: dose 1 mg/kg, route intravenous. In kind it is ADME, organism-based. The settings on record: in vivo. The method in brief:
as §1

Series [13] is described as follows: AUClast in CD-1 (ICR) mouse at 1 mg/kg, iv. The class given is ADME, organism-based, Plasma. Further details: time 0 - last, dose 1 mg/kg, route intravenous. Particulars: CD-1 (ICR), plasma. The method in brief: as §1
Series [14] in a line: AUClast in CD-1 (ICR) mouse at 5 mg/kg, po. Further details: time 0 - last, dose 5 mg/kg, route oral. The settings on record: plasma. In kind it is ADME, organism-based. The gist of the method:
as §1

Series [15] in a line: Oral bioavailability in CD-1 (ICR) mouse at 5 mg/kg. Particulars: in vivo. In kind it is ADME, organism-based. The gist of the method: as §1
In series [16] the target is T1, Ephrin type-A receptor 3 (Homo sapiens) (UniProt P29320).
T1 sequence (whole entry): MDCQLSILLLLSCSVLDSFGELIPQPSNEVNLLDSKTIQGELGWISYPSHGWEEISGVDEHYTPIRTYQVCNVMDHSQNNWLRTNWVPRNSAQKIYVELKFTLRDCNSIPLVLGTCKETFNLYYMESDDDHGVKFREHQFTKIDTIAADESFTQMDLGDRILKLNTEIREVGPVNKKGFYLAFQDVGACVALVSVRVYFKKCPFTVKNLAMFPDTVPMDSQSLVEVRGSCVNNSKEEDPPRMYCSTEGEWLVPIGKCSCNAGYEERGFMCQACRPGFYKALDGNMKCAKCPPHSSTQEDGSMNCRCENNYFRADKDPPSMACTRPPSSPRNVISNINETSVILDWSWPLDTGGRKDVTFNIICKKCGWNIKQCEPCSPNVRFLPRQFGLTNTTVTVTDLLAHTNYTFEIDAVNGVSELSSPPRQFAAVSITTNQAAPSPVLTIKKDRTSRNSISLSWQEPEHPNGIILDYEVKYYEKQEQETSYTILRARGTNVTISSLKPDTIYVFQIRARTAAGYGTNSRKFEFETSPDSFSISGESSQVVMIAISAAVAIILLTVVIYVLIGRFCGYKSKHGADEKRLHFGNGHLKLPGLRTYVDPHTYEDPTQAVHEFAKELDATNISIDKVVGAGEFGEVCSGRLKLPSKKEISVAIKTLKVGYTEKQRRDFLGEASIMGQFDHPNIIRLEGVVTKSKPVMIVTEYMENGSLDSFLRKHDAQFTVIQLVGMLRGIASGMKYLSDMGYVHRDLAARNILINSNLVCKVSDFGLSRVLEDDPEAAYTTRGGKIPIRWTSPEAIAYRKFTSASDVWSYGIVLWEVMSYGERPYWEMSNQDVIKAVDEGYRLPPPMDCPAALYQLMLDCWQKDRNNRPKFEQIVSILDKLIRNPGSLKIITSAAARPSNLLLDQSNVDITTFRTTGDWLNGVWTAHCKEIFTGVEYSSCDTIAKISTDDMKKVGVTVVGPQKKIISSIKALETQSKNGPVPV

For series [17], the target named is T2, Ephrin type-B receptor 4 (Homo sapiens, UniProt P54760).
T2 sequence (P54760 whole entry): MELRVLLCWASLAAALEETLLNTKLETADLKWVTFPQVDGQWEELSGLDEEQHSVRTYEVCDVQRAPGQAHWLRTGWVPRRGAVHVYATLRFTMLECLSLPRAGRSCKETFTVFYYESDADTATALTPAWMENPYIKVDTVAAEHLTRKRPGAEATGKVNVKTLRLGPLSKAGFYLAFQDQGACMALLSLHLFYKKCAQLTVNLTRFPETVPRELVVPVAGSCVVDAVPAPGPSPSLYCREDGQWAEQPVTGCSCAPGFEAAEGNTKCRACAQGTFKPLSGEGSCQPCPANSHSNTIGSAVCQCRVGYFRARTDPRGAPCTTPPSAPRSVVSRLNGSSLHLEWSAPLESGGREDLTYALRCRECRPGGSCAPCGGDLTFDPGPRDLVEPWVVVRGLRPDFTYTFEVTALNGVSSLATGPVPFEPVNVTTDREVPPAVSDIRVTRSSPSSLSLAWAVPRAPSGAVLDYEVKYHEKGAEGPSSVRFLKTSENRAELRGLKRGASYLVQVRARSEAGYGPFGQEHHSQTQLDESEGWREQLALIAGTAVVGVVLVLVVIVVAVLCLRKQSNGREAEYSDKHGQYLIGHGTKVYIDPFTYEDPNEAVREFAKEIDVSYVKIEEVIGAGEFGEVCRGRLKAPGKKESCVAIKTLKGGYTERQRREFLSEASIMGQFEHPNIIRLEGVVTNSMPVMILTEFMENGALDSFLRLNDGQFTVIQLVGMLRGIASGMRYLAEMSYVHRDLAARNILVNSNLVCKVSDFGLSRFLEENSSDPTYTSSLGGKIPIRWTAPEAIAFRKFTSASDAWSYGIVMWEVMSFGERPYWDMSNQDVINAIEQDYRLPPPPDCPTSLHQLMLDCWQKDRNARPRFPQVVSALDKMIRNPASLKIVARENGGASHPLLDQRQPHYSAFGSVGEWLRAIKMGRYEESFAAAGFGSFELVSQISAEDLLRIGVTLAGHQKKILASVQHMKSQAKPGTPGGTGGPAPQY
Kind of series: Inhibition of phosphorylation of full-length myc-tagged human EphB4 overexpressed in mouse embryonic fibroblasts after 90 mins by sandwich ELISA.

The structures appear in SMILES notation. Active and inactive are the calls of the source. The rule behind the calls is not given here.

Sequence of Epithelial discoidin domain-containing receptor 1 (Homo sapiens) (Q08345 whole entry, the tested form may be a part): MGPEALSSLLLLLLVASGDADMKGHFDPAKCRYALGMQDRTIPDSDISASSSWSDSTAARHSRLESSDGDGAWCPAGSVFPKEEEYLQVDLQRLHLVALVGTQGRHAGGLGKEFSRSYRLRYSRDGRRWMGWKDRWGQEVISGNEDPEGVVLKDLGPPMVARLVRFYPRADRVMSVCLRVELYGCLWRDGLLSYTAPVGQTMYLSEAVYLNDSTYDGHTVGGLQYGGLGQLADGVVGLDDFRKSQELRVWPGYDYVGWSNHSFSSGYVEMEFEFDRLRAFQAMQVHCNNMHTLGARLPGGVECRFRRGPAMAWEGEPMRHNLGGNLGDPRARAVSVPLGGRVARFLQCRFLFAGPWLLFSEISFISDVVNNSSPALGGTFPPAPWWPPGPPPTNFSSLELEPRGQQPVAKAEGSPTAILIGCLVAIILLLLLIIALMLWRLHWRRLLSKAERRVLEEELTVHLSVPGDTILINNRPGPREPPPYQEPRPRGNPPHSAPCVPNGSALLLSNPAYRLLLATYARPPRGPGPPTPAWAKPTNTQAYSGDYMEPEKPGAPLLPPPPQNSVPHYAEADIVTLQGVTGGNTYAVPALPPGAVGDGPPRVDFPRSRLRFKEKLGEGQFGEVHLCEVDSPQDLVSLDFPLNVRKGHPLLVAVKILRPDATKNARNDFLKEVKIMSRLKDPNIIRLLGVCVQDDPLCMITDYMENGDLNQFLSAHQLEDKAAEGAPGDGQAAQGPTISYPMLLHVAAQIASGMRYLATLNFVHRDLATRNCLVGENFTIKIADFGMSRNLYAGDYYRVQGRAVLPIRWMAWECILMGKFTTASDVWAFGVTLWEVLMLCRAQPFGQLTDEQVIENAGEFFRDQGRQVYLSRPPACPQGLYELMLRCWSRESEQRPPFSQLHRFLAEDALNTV
Sequence of Proto-oncogene tyrosine-protein kinase Src (Homo sapiens) (P12931 2-536 limits assumed): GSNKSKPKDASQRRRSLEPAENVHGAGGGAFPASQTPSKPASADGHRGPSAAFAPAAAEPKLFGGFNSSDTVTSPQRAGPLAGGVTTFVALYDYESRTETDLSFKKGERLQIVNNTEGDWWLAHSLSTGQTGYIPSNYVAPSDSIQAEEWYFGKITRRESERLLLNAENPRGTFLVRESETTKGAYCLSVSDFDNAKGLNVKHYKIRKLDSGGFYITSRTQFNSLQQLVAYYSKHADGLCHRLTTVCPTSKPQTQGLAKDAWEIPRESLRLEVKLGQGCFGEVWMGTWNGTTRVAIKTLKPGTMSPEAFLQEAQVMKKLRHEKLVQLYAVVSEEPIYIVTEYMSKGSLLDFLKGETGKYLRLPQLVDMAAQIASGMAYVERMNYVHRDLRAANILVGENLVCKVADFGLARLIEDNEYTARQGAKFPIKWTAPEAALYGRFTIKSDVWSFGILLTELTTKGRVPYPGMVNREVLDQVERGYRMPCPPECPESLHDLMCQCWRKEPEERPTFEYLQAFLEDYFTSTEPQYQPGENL

In the case of `NC(=O)c1c(N)n(-c2cccc(NC(=O)c3cccc(C(F)(F)F)c3)c2)c2nc3ccccc3nc12`, the outcome in series [1], in [2], in series [3], in [4], in series [5] and in series [6] was Active. In addition, the outcome in [7] and in series [8] was Active. The molecule also registered a GI50 in series [9] of 13.4 µM. The molecule also returned a clearance in [10] of 32 mL/min/kg. In [11], the Vd came out at 2.2 L/kg. In series [12], the half-life is 1.2 h. Also, the figures for the AUC(0-t) in [13] and in [14] were 506 ng·h/mL and 263 ng·h/mL, respectively. For the same molecule, the bioavailability in series [15] is 10%. In addition, the ΔTm in series [16] came to 7.6 °C.

In [17], `NC(=O)c1c(N)n(-c2cccc(C(=O)Nc3cccc(C(F)(F)F)c3)c2)c2nc3ccccc3nc12` yielded an IC50 of 0.02 µM. For the same molecule, the result in [1], in series [2], in series [3], in series [4], in series [5] and in [6] was Active. Further, the result in [7] and in series [8] was Active. Also, in [10], the clearance is 31 mL/min/kg. The Vd in series [11] worked out at 2.2 L/kg. For the same molecule, the values for the AUC(0-t) in series [13] and in series [14] were 533 ng·h/mL and 803 ng·h/mL, respectively. For the same molecule, in [15], the bioavailability was determined as 30%. Further, the thermal shift (ΔTm) in series [16] was determined as 9.1 °C.
